Most compounds without a hit are left out; they make up all but 2.3% or so of the library.
TAAR1 antagonist = human TAAR1 antagonism | hit rate 1.5% among 360,000 | inhibition, % at 3 µM | CHO RD-HGA16 TAAR1, Fluo-8 calcium fluorescence, antagonist | Q96RJ0;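 active = inhibition above a per-plate cutoff, the mean inhibition of test compounds on that plate plus 3 SD, cut at about 49% in these data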;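 note: 0% = DMSO plus EC80 beta-PEA response and 100% = DMSO alone without agonist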
Target sequence (Q96RJ0 whole entry, looked up): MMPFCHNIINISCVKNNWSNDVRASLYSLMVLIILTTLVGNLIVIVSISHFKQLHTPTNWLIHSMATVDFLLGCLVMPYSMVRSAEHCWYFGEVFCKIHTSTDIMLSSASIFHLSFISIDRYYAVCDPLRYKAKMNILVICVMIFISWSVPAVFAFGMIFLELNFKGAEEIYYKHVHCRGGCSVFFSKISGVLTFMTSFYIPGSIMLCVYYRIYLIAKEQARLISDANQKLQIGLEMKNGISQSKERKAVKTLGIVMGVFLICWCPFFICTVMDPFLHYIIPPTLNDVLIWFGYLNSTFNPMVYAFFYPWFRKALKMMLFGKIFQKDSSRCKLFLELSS
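Test system: RD-HGA16 CHO cells with stable hTAAR1 and Gα16 / Probe or stimulus: EC80 β-phenethylamine stimulus / Times: seeding 17-24 h prior, 75-min 37 °C, 30-min RT dye loading / Detection: Fluo-8 calcium-sensitive fluorescence / Read-out basis: % inhibition scaled between DMSO and EC80 PEA controls / Repeats: singlicate, one well per test compound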
V1aR counter = counter-screen for oxytocin receptor agonists: human V1a receptor agonists; CHO-V1R cells, Fluo-8 calcium fluorescence, agonist mode; 0% DMSO, 100% 3 nM vasopressin; AID 2797; P37288; activation, % at 3 µM; hit rate 0.25% among 320,000;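 active = activation above the mean activation of all tested compounds plus 3 SD, per screening run, cut at about 20% in these data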;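 note: signal is peak over basal fluorescence ratio across a 100 second FLIPR read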
OXTR ag = activates the human oxytocin receptor; P30559; CHO-OTR cells, Fluo-8 calcium fluorescence; normalized: DMSO 0%, oxytocin 100%; activation, % at 3 µM; hit rate 0.32% among 320,000;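 active = activation above the mean of all tested compounds plus 3 SD, cutoff set per screening run, cut at about 20% in these data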;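 note: peak over basal fluorescence ratio from a 100 s FLIPR kinetic read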
OXTR potentiate = human OXTR potentiation | P30559 | CHO-OTR cells, Fluo-8 calcium fluorescence, potentiator mode; 0% = oxytocin EC15, 100% = EC100 | activation, % at 3 µM | hit rate 0.061% among 320,000;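 active = activation above that plate's cutoff, the mean activation of tested compounds plus 3 SD, cut at about 6.6% in these data, passing the limit was not always enough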;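 note: 100% uses oxytocin at 75 nM as the full agonist control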
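Assay system: CHO cell line stably expressing human OTR | Also added: Oxytocin at about EC15, sub-maximal agonist stimulus | Times: Compound 6 min at room temperature before oxytocin, 100 s read | Measured by: Fluo-8 intracellular calcium fluorescence, ex 470-495, em 515-575 nm | Controls: EC15 oxytocin alone as 0%, 75 nM oxytocin as 100%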
TAAR1 ag = agonists of human TAAR1; activation, % at 3 µM; CHO RD-HGA16 TAAR1, Fluo-8 calcium fluorescence; vehicle wells 0%, saturating PEA agonist 100%; hit rate 0.99% among 360,000;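 active = activation above the mean activation of all test compounds in the run plus 3 SD, cut at about 38% in these data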
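Test system: RD-HGA16 (CHO) cells co-expressing Gα16 and hTAAR1 / Benchmarks: DMSO vehicle as 0%, PEA at EC100 as 100% / Repeats: no replicates (n 1) / Measure: % activation from peak over basal fluorescence ratio, DMSO-to-PEA scaled / Timing: 17-24 h plating, Fluo-8 75 min 37 °C, 30 min RT / Technique: kinetic Fluo-8 calcium fluorescence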
TAAR1 nonsel count = nonselective antagonism, TAAR1 counter-screen. shares compounds with TAAR1 antagonist. counterscreen cell line, calcium fluorescence, antagonist mode. inhibition, % at 3 µM. hit rate 77% among 2,400. AID 651780; in the data active = inhibition above about 22%;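 note: CHO-Ga16 host cells stimulated with ATP at an EC80 level; 0% = agonist EC80 plus vehicle and 100% = vehicle without agonist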
TAAR1 ant conf = confirmation of human TAAR1 antagonists | shares compounds with TAAR1 antagonist | TAAR1-expressing cells, fluorescence antagonist read-out | inhibition, % at 3 µM | hit rate 40% among 2,400 | AID 651785; in the data active = inhibition above about 49%;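 note: CHO-Ga16 host cells challenged with agonist PEA near its EC80; 0% = agonist at EC80 plus vehicle and 100% = vehicle with no agonist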
Ga16 ag counter = nonselective Ga16 agonist in TAAR1 antagonist counter-screen. shares compounds with TAAR1 antagonist. Ga16-expressing cells, calcium fluorescence, agonist counterscreen. activation, % at 3 µM. hit rate 18% among 2,400; in the data active = activation above about 12%;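 note: 0% = vehicle wells and 100% = saturating stimulus response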
TAAR1 ag counter = TAAR1 agonism, antagonist counter-screen. shares compounds with TAAR1 antagonist. hTAAR1 cell line, fluorescence activation, agonist mode. activation, % at 3 µM. hit rate 2% among 2,400. AID 651955; in the data active = activation above about 37%;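 note: CHO cells stably expressing TAAR1 with calcium dye readout; 0% = DMSO vehicle and 100% = full agonist response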
Active calls of the source: *; . = no result given.

SMILES	TAAR1 antagonist	V1aR counter	OXTR ag	OXTR potentiate	TAAR1 ag	TAAR1 nonsel count	TAAR1 ant conf	Ga16 ag counter	TAAR1 ag counter
COc1ccc(C(=O)Nc2cccc(/C(C)=N/NC(=O)c3ccc([N+](=O)[O-])c(C)c3)c2)cc1OC	60*	0	0	-7	21	44*	66*	12*	10
CCOc1cc(C(=S)N2CCOCC2)ccc1OC(=O)c1cccc(C)c1	66*	0	-2	-9	9	31*	48	5	1
CCOc1ccc2[nH]c3c(NCCc4ccc(OC)c(OC)c4)ncnc3c2c1	51*	-1	-3	0	6	18	31	4	1
O=C(NCc1ccc(F)cc1)C(c1ccccc1)N(C(=O)c1csnn1)c1ccccc1 (stereo unspecified)	59*	5	4	-4	21	29*	59*	19*	22
CCN(CC)S(=O)(=O)c1ccc2oc(SCC(=O)NC3CC3)nc2c1	4	0	0	-2	1	.	.	.	.
O=C(COC(=O)c1ccc(O)cc1O)Nc1cc(-c2ccccc2)nn1-c1ccccc1	72*	3	3	-18	12	35*	38	9	11
COc1cc(/C=C/C(=O)CC(=O)/C=C/c2ccc(O)c(OC)c2)ccc1O	69*	24*	33*	-22	36	48*	50*	28*	18
Cc1cc(F)ccc1NC(=O)c1cc(S(=O)(=O)N2CCc3ccccc32)cn1C	-11	2	-1	-6	1	.	.	.	.
Cc1ccc(NC(=O)c2ccc3c(=O)n4c(nc3c2)CCC4)cc1S(=O)(=O)N(C)C	-10	.	.	.	4	.	.	.	.
CCOC(=O)C1=C(C)NC(C)=C(C(=O)OCC)C1C(=O)OCC(=O)NC(C)C	60*	0	-1	-5	16	23*	45	8	9
COc1cccc(CN2CCN(C(=O)c3cc(-c4cccnc4)nc4ccc(C)cc34)CC2)c1	66*	0	1	-17	14	27*	48	9	8
CN1OC[C@@H]2CN[C@H](c3ccc(-n4ccnc4)cc3)C[C@@H]21	-25	.	.	.	3	.	.	.	.
COc1ccc(CN2C(=O)c3ccccc3C2C(=O)NC2CCCC(C)C2C)c(OC)c1 (stereo unspecified)	-24	.	.	.	-1	.	.	.	.
COc1ccc(-c2cc(C(=O)N3CCCC3)c3ccccc3n2)cc1	16	3	0	-1	7	.	.	.	.
CC1CCCC(C)N1C(=O)COC(=O)Cc1ccc(F)cc1 (stereo unspecified)	3	0	-1	-20	0	.	.	.	.
CC(C(=O)N1c2ccccc2CC1C)N1CCN(S(=O)(=O)c2ccccc2F)CC1 (stereo unspecified)	-15	1	0	1	-1	.	.	.	.
COc1ccc(-c2cc(C(=O)Nc3c(C)n(C)n(-c4ccccc4)c3=O)c3ccccc3n2)c(OC)c1	53*	-1	-2	-4	8	26*	37	7	11
COc1ccc(C2=Cc3ccc(OC(C)=O)cc3OC2)cc1	-14	.	.	.	4	.	.	.	.
COc1cc(C(=O)Nc2cccc(-c3nnc(-c4ccco4)o3)c2)ccc1OC(C)=O	64*	1	-1	-8	16	26*	45	7	8
COc1ccccc1CNC(=O)OCc1nccnc1C(=O)Nc1ccc(Br)cn1	-5	0	2	0	0	.	.	.	.
CC(=O)CCc1ccc(OCCCOc2cccc3cccnc23)cc1	68*	9	7	-16	15	32*	46	11	18
Fc1cccc(CCN2CCNC[C@@H]2c2ccccc2)c1	9	3	2	0	25	.	.	.	.
CCCCS(=O)(=O)N1CCCc2nc(-c3ccc(OC)cc3)ccc21	49*	.	.	.	2	32*	35	6	5
OC[C@@H]1CN(Cc2ccc(F)cc2)C[C@H](n2cnc3c(N4CCN(c5ccccc5)CC4)ncnc32)O1	64*	.	.	.	10	36*	55*	18*	20
